≈ marks a conversion by molar mass, not a printed value.
Tests used:
Listeria monocytogenes [1] = test: Antibacterial activity against Listeria monocytogenes NCTC 7973 treated for 24 hrs followed by sub-cultivated for 72 hrs by micro dilution method; type: functional
Procedure, shortened: (§1)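 2 µl from each well was serially subcultured into 100 µl fresh broth per well and incubated a further 72 h. MBC is the lowest concentration with no visible growth, taken as 99.5% killing of the original inoculum. Streptomycin and ampicillin were the positive controls.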

Salmonella typhimurium [2] = test: Antibacterial activity against Salmonella Typhimurium ATCC 13311 treated for 24 hrs followed by sub-cultivated for 72 hrs by micro dilution method; type: functional, Salmonella enterica subsp. enterica serovar Typhimurium; details: Salmonella enterica; procedure, shortened: as §1
Trichoderma viride [3] = test: Antifungal activity against Trichoderma viride IAM 5061 treated for 72 hrs followed by sub-cultivated for 5 days by serial dilution method; type: functional
Procedure, shortened: (§2)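 MFC obtained after the 72 h, 28 °C malt-broth microdilution (spore inoculum about 1.0 × 10^5 per well, compounds from 1 mg/ml DMSO). 2 µl was serially subcultured into 100 µl broth per well and incubated a further 5 days at 28 °C. MFC is the lowest concentration with no visible growth, taken as 99.5% killing of the original inoculum.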

Escherichia coli [4] = test: Antibacterial activity against Escherichia coli ATCC 35210 treated for 24 hrs followed by sub-cultivated for 72 hrs by micro dilution method; type: functional; procedure, shortened: as §1
Aspergillus fumigatus [5] = test: Antifungal activity against Aspergillus fumigatus human isolate after 72 hrs by serial dilution method; type: functional
Procedure, shortened: (§3)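 Modified microdilution MIC. Spores were washed from malt agar cultures with sterile 0.85% saline containing 0.1% Tween 80 and adjusted to about 1.0 × 10^5 per 100 µl well in malt broth. Compounds were dissolved in DMSO (1 mg/ml). Plates incubated 72 h at 28 °C. MIC is the lowest concentration with no visible growth under a binocular microscope. Bifonazole and ketoconazole were the references.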

Enterobacter cloacae [6] = test: Antibacterial activity against Enterobacter cloacae human isolate after 24 hrs by micro dilution method; type: functional
Procedure, shortened: (§4)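 Microdilution MIC in 96-well plates. Bacterial suspensions adjusted in sterile saline to 1.0 × 10^5 CFU/ml, giving 1.0 × 10^4 cfu per well in LB broth. Compounds tested at up to 1 mg/ml. Plates incubated 24 h. MIC taken as the lowest concentration with no visible growth under a binocular microscope. OD at 655 nm was also read against a blank and the positive control. Streptomycin and ampicillin were the positive controls.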

Aspergillus flavus [7] = test: Antifungal activity against Aspergillus flavus ATCC 9643 after 72 hrs by serial dilution method; type: functional; details: ATCC 9643, 72 h; procedure, shortened: as §3
Bacillus cereus [8] = test: Antibacterial activity against Bacillus cereus clinical isolate treated for 24 hrs followed by sub-cultivated for 72 hrs by micro dilution method; type: functional; procedure, shortened: as §1
Penicillium ochrochloron [9] = test: Antifungal activity against Penicillium ochrochloron ATCC 9112 after 72 hrs by serial dilution method; type: functional; details: ATCC 9112, 72 h; procedure, shortened: as §3
Listeria monocytogenes [10] = test: Antibacterial activity against Listeria monocytogenes NCTC 7973 after 24 hrs by micro dilution method; type: functional; details: NCTC 7973, 24 h; procedure, shortened: as §4
Micrococcus flavus [11] = test: Antibacterial activity against Micrococcus flavus ATCC 10240 after 24 hrs by micro dilution method; type: functional; details: ATCC 10240, 24 h; procedure, shortened: as §4
Penicillium ochrochloron [12] = test: Antifungal activity against Penicillium ochrochloron ATCC 9112 treated for 72 hrs followed by sub-cultivated for 5 days by serial dilution method; type: functional; procedure, shortened: as §2
Fulvia fulva [13] = test: Antifungal activity against Fulvia fulva treated for 72 hrs followed by sub-cultivated for 5 days by serial dilution method; type: functional; procedure, shortened: as §2
Talaromyces funiculosus [14] = test: Antifungal activity against Penicillium funiculosum ATCC 36839 treated for 72 hrs followed by sub-cultivated for 5 days by serial dilution method; type: functional; procedure, shortened: as §2
Aspergillus flavus [15] = test: Antifungal activity against Aspergillus flavus ATCC 9643 treated for 72 hrs followed by sub-cultivated for 5 days by serial dilution method; type: functional; procedure, shortened: as §2
Aspergillus versicolor [16] = test: Antifungal activity against Aspergillus versicolor ATCC 11730 treated for 72 hrs followed by sub-cultivated for 5 days by serial dilution method; type: functional; procedure, shortened: as §2
Fulvia fulva [17] = test: Antifungal activity against Fulvia fulva after 72 hrs by serial dilution method; type: functional; procedure, shortened: as §3
Talaromyces funiculosus [18] = test: Antifungal activity against Penicillium funiculosum ATCC 36839 after 72 hrs by serial dilution method; type: functional; details: ATCC 36839, 72 h; procedure, shortened: as §3
Bacillus cereus [19] = test: Antibacterial activity against Bacillus cereus clinical isolate after 24 hrs by micro dilution method; type: functional; procedure, shortened: as §4
Micrococcus flavus [20] = test: Antibacterial activity against Micrococcus flavus ATCC 10240 treated for 24 hrs followed by sub-cultivated for 72 hrs by micro dilution method; type: functional; procedure, shortened: as §1
Pseudomonas aeruginosa [21] = test: Antibacterial activity against Pseudomonas aeruginosa ATCC 27853 treated for 24 hrs followed by sub-cultivated for 72 hrs by micro dilution method; type: functional; procedure, shortened: as §1
Staphylococcus aureus [22] = test: Antibacterial activity against Staphylococcus aureus ATCC 6538 treated for 24 hrs followed by sub-cultivated for 72 hrs by micro dilution method; type: functional; procedure, shortened: as §1
Aspergillus fumigatus [23] = test: Antifungal activity against Aspergillus fumigatus human isolate treated for 72 hrs followed by sub-cultivated for 5 days by serial dilution method; type: functional; procedure, shortened: as §2
Pseudomonas aeruginosa [24] = test: Antibacterial activity against Pseudomonas aeruginosa ATCC 27853 after 24 hrs by micro dilution method; type: functional; details: ATCC 27853, 24 h; procedure, shortened: as §4
Escherichia coli [25] = test: Antibacterial activity against Escherichia coli ATCC 35210 after 24 hrs by micro dilution method; type: functional; details: ATCC 35210, 24 h; procedure, shortened: as §4
Aspergillus niger [26] = test: Antifungal activity against Aspergillus niger ATCC 6275 treated for 72 hrs followed by sub-cultivated for 5 days by serial dilution method; type: functional; procedure, shortened: as §2
Staphylococcus aureus [27] = test: Antibacterial activity against Staphylococcus aureus ATCC 6538 after 24 hrs by micro dilution method; type: functional; details: ATCC 6538, 24 h; procedure, shortened: as §4
Trichoderma viride [28] = test: Antifungal activity against Trichoderma viride IAM 5061 after 72 hrs by serial dilution method; type: functional; details: IAM 5061, 72 h; procedure, shortened: as §3
Aspergillus niger [29] = test: Antifungal activity against Aspergillus niger ATCC 6275 after 72 hrs by serial dilution method; type: functional; details: ATCC 6275, 72 h; procedure, shortened: as §3
Salmonella typhimurium [30] = test: Antibacterial activity against Salmonella Typhimurium ATCC 13311 after 24 hrs by micro dilution method; type: functional, Salmonella enterica subsp. enterica serovar Typhimurium; details: Salmonella enterica, ATCC 13311, 24 h; procedure, shortened: as §4
Aspergillus versicolor [31] = test: Antifungal activity against Aspergillus versicolor ATCC 11730 after 72 hrs by serial dilution method; type: functional; details: ATCC 11730, 72 h; procedure, shortened: as §3
Enterobacter cloacae [32] = test: Antibacterial activity against Enterobacter cloacae human isolate treated for 24 hrs followed by sub-cultivated for 72 hrs by micro dilution method; type: functional; procedure, shortened: as §1

## CCCNc1nnc(Cc2cc(OC)c(OC)cc2S(=O)(=O)N(C)C)s1
Listeria monocytogenes [1]
  MBC: 500 µM (≈ 200 µg/mL)
Salmonella typhimurium [2]
  MBC: 500 µM (≈ 200 µg/mL)
Trichoderma viride [3]
  MFC: 130 µM (≈ 52.1 µg/mL)
Escherichia coli [4]
  MBC: 250 µM (≈ 100 µg/mL)
Aspergillus fumigatus [5]
  MIC: 130 µM (≈ 52.1 µg/mL)
Enterobacter cloacae [6]
  MIC: 500 µM (≈ 200 µg/mL)
Aspergillus flavus [7]
  MIC: 130 µM (≈ 52.1 µg/mL)
Bacillus cereus [8]
  MBC: 500 µM (≈ 200 µg/mL)
Penicillium ochrochloron [9]
  MIC: 130 µM (≈ 52.1 µg/mL)
Listeria monocytogenes [10]
  MIC: 500 µM (≈ 200 µg/mL)
Micrococcus flavus [11]
  MIC: 250 µM (≈ 100 µg/mL)
Penicillium ochrochloron [12]
  MFC: 250 µM (≈ 100 µg/mL)
Fulvia fulva [13]
  MFC: 130 µM (≈ 52.1 µg/mL)
Talaromyces funiculosus [14]
  MFC: 250 µM (≈ 100 µg/mL)
Aspergillus flavus [15]
  MFC: 250 µM (≈ 100 µg/mL)
Aspergillus versicolor [16]
  MFC: 500 µM (≈ 200 µg/mL)
Fulvia fulva [17]
  MIC: 60 µM (≈ 24 µg/mL)
Talaromyces funiculosus [18]
  MIC: 130 µM (≈ 52.1 µg/mL)
Bacillus cereus [19]
  MIC: 250 µM (≈ 100 µg/mL)
Micrococcus flavus [20]
  MBC: 500 µM (≈ 200 µg/mL)
Pseudomonas aeruginosa [21]
  MBC: 500 µM (≈ 200 µg/mL)
Staphylococcus aureus [22]
  MBC: 500 µM (≈ 200 µg/mL)
Aspergillus fumigatus [23]
  MFC: 250 µM (≈ 100 µg/mL)
Pseudomonas aeruginosa [24]
  MIC: 500 µM (≈ 200 µg/mL)
Escherichia coli [25]
  MIC: 250 µM (≈ 100 µg/mL)
Aspergillus niger [26]
  MFC: 130 µM (≈ 52.1 µg/mL)
Staphylococcus aureus [27]
  MIC: 500 µM (≈ 200 µg/mL)
Trichoderma viride [28]
  MIC: 60 µM (≈ 24 µg/mL)
Aspergillus niger [29]
  MIC: 60 µM (≈ 24 µg/mL)
Salmonella typhimurium [30]
  MIC: 250 µM (≈ 100 µg/mL)
Aspergillus versicolor [31]
  MIC: 250 µM (≈ 100 µg/mL)
Enterobacter cloacae [32]
  MBC: 500 µM (≈ 200 µg/mL)

## COc1cc(Cc2nnc(NC(C)C)s2)c(S(=O)(=O)N(C)C)cc1OC
Listeria monocytogenes [1]
  MBC: 460 µM (≈ 184 µg/mL)
Salmonella typhimurium [2]
  MBC: 500 µM (≈ 200 µg/mL)
Trichoderma viride [3]
  MFC: 250 µM (≈ 100 µg/mL)
Escherichia coli [4]
  MBC: 460 µM (≈ 184 µg/mL)
Aspergillus fumigatus [5]
  MIC: 130 µM (≈ 52.1 µg/mL)
Enterobacter cloacae [6]
  MIC: 460 µM (≈ 184 µg/mL)
Aspergillus flavus [7]
  MIC: 250 µM (≈ 100 µg/mL)
Bacillus cereus [8]
  MBC: 500 µM (≈ 200 µg/mL)
Penicillium ochrochloron [9]
  MIC: 500 µM (≈ 200 µg/mL)
Listeria monocytogenes [10]
  MIC: 380 µM (≈ 152 µg/mL)
Micrococcus flavus [11]
  MIC: 380 µM (≈ 152 µg/mL)
Penicillium ochrochloron [12]
  MFC: 750 µM (≈ 300 µg/mL)
Fulvia fulva [13]
  MFC: 250 µM (≈ 100 µg/mL)
Talaromyces funiculosus [14]
  MFC: 500 µM (≈ 200 µg/mL)
Aspergillus flavus [15]
  MFC: 750 µM (≈ 300 µg/mL)
Aspergillus versicolor [16]
  MFC: 750 µM (≈ 300 µg/mL)
Fulvia fulva [17]
  MIC: 130 µM (≈ 52.1 µg/mL)
Talaromyces funiculosus [18]
  MIC: 250 µM (≈ 100 µg/mL)
Bacillus cereus [19]
  MIC: 250 µM (≈ 100 µg/mL)
Micrococcus flavus [20]
  MBC: 380 µM (≈ 152 µg/mL)
Pseudomonas aeruginosa [21]
  MBC: 380 µM (≈ 152 µg/mL)
Staphylococcus aureus [22]
  MBC: 460 µM (≈ 184 µg/mL)
Aspergillus fumigatus [23]
  MFC: 250 µM (≈ 100 µg/mL)
Pseudomonas aeruginosa [24]
  MIC: 250 µM (≈ 100 µg/mL)
Escherichia coli [25]
  MIC: 380 µM (≈ 152 µg/mL)
Aspergillus niger [26]
  MFC: 750 µM (≈ 300 µg/mL)
Staphylococcus aureus [27]
  MIC: 380 µM (≈ 152 µg/mL)
Trichoderma viride [28]
  MIC: 130 µM (≈ 52.1 µg/mL)
Aspergillus niger [29]
  MIC: 250 µM (≈ 100 µg/mL)
Salmonella typhimurium [30]
  MIC: 250 µM (≈ 100 µg/mL)
Aspergillus versicolor [31]
  MIC: 250 µM (≈ 100 µg/mL)
Enterobacter cloacae [32]
  MBC: 460 µM (≈ 184 µg/mL)
